The RNAGym collection of RNA variant scans (doi:10.1126/science.aae0568)
Variants at the floor of the assay were thinned out.

B1: tRNA (parent)
chain: GUUCCGUUGGCGUAAUGGUAACGCGUCUCCCUCCUAAGGAGAAGACUGCGGGUUCGAGUCCCGUACGGAACG

Variants of: B1
Assay: yeast fitness relative to wild type (ratio to wild type); higher = fitter; tRNA-Arg(CCU), competitive growth, 37 C, YPD
Outline: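 Genotype frequency changes were the basis for Darwinian fitness relative to wild type. The frequencies came from 100-nucleotide paired-end sequencing of gene amplicons from the start population and each end population of pooled yeast strains with tRNA-Arg(CCU) gene variants at the native locus. Competition ran in YPD at 37°C for 24 hours in six replicates, genotypes needed ≥ 100 starting reads, and estimates < 0.5 were set to 0.5.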

For G6A A20G, which yeast fitness is on record?
The yeast fitness was 0.897.

For U2C C24A C66U, which yeast fitness is on record?
Its yeast fitness is 0.61.

For U2A U3C C24G C33G C66U, which yeast fitness is on record?
The yeast fitness was no more than 0.5.

For G23C A37G C55G G67A, which yeast fitness is on record?
The yeast fitness was no more than 0.5.

For U8G G12A G50C G52C C55U C62U A70C, which yeast fitness is on record?
The yeast fitness was no more than 0.5.

Which yeast fitness does the source give for C24U C27U G39C here?
Its yeast fitness is no more than 0.5.

With C22A C29U C60A C66U as the variant, how does the yeast fitness read?
The yeast fitness was no more than 0.5.

Which yeast fitness does the source give for G41C A43C C66A here?
Its yeast fitness is 0.699.

With U2C C24A as the variant, how does the yeast fitness read?
The yeast fitness was 0.574.

For G39C A70U, which yeast fitness is on record?
Its yeast fitness is 0.873.

For G6A A65C, which yeast fitness is on record?
Its yeast fitness is 0.945.

Which yeast fitness does the source give for G9C U13A G41A C62U here?
Its yeast fitness is no more than 0.5.

With U19A C29G C46A G68C as the variant, how does the yeast fitness read?
Its yeast fitness is no more than 0.5.

With U16A C33A C34A as the variant, how does the yeast fitness read?
Its yeast fitness is no more than 0.5.

Which yeast fitness does the source give for C5G U28A G67C here?
Its yeast fitness is 0.634.

With U35G A40C as the variant, how does the yeast fitness read?
The yeast fitness was 0.682.

For G41C C49A G67A, which yeast fitness is on record?
Its yeast fitness is no more than 0.5.

With G12A A42G C66G G67C as the variant, how does the yeast fitness read?
The yeast fitness was no more than 0.5.

For G17C C30G C49U A57C C61G, which yeast fitness is on record?
Its yeast fitness is no more than 0.5.

Which yeast fitness does the source give for U35C A45U C49A here?
The yeast fitness was 0.594.

For C22A C46G G52A, which yeast fitness is on record?
The yeast fitness was no more than 0.5.

For G18C A36C, which yeast fitness is on record?
Its yeast fitness is no more than 0.5.

Which yeast fitness does the source give for G12C G68A here?
Its yeast fitness is 0.945.

With C22U G25C C33U A37U as the variant, how does the yeast fitness read?
The yeast fitness was no more than 0.5.

Which yeast fitness does the source give for A37C G51A U53C C62A here?
The yeast fitness was no more than 0.5.

Which yeast fitness does the source give for C27A A37G G39C C55U A65C here?
Its yeast fitness is no more than 0.5.

With C4A A57U as the variant, how does the yeast fitness read?
Its yeast fitness is 0.714.

For C5A U7G A14C U16G A43G U53C C62G, which yeast fitness is on record?
Its yeast fitness is no more than 0.5.

With C5G A14U G18A A21U A42G G68A as the variant, how does the yeast fitness read?
Its yeast fitness is 0.522.

Which yeast fitness does the source give for U2A C31A here?
Its yeast fitness is 0.815.

Which yeast fitness does the source give for U19A A37C here?
Its yeast fitness is 0.778.

For U13A G50C A70U, which yeast fitness is on record?
The yeast fitness was no more than 0.5.

With A21C C24U U32A G41A C62G as the variant, how does the yeast fitness read?
The yeast fitness was no more than 0.5.

Which yeast fitness does the source give for U8A U28A C66U here?
The yeast fitness was no more than 0.5.

Which yeast fitness does the source give for U28A C60G here?
Its yeast fitness is 0.572.

With A21G G67C as the variant, how does the yeast fitness read?
The yeast fitness was 0.865.

With C49U U54G as the variant, how does the yeast fitness read?
Its yeast fitness is 0.562.

Which yeast fitness does the source give for C4G U8A G12A G48A C62U here?
The yeast fitness was no more than 0.5.

Which yeast fitness does the source give for C5G G51C C61G C66U here?
The yeast fitness was no more than 0.5.

With C11G A43C as the variant, how does the yeast fitness read?
The yeast fitness was 0.63.

Which yeast fitness does the source give for U47C A65C here?
The yeast fitness was 1.04.

For U28C U32C C62A, which yeast fitness is on record?
Its yeast fitness is no more than 0.5.

For A21C C29U C31G A43U, which yeast fitness is on record?
Its yeast fitness is 0.612.

Which yeast fitness does the source give for U32C C33U C62U A65G here?
Its yeast fitness is 0.58.

For A14G G51A U54C, which yeast fitness is on record?
Its yeast fitness is no more than 0.5.

For G25C U53C A65C, which yeast fitness is on record?
The yeast fitness was 0.697.

For C5A A14C A43C, which yeast fitness is on record?
Its yeast fitness is no more than 0.5.

With C11A A21G as the variant, how does the yeast fitness read?
The yeast fitness was 0.774.

Which yeast fitness does the source give for U13C G48C A65G here?
The yeast fitness was 0.655.

With C55A U64A as the variant, how does the yeast fitness read?
The yeast fitness was 0.619.

With A20U C27G C29A as the variant, how does the yeast fitness read?
Its yeast fitness is no more than 0.5.

For U2G C27U C46U G68C, which yeast fitness is on record?
The yeast fitness was 0.763.

For U8A G12C A21C C27G C31U G52A, which yeast fitness is on record?
Its yeast fitness is 0.59.

With C4G C31A as the variant, how does the yeast fitness read?
Its yeast fitness is 0.817.

Which yeast fitness does the source give for U13A C22G C31G C61A here?
The yeast fitness was 0.512.

For C22A G48A G51A, which yeast fitness is on record?
Its yeast fitness is 0.582.

With U28C C62A as the variant, how does the yeast fitness read?
The yeast fitness was 0.746.

Which yeast fitness does the source give for U3C C46A G48A here?
Its yeast fitness is 0.877.

Which yeast fitness does the source give for C46U G52A U59C here?
The yeast fitness was 0.631.

For C33A A42C A45C U47G, which yeast fitness is on record?
The yeast fitness was 0.515.

With U19C C55A C66A as the variant, how does the yeast fitness read?
The yeast fitness was no more than 0.5.

For G17A C30G A45G C61G, which yeast fitness is on record?
The yeast fitness was no more than 0.5.

For G25C A57G, which yeast fitness is on record?
The yeast fitness was 0.892.

With G10A as the variant, how does the yeast fitness read?
Its yeast fitness is 0.705.

Which yeast fitness does the source give for G23A C30U C62A G68A here?
The yeast fitness was 0.575.

Which yeast fitness does the source give for U19C C29G U32G C61U C66A here?
Its yeast fitness is no more than 0.5.

With C4U C11U G25C as the variant, how does the yeast fitness read?
The yeast fitness was 0.747.

Which yeast fitness does the source give for C11A U16C G18C C61A G67A here?
Its yeast fitness is no more than 0.5.

Which yeast fitness does the source give for A42U C61G A65U here?
Its yeast fitness is no more than 0.5.

With C11A A43U C49U as the variant, how does the yeast fitness read?
The yeast fitness was 0.548.

For A37U A65G C66A, which yeast fitness is on record?
Its yeast fitness is no more than 0.5.

Which yeast fitness does the source give for C11A U16C C33U A37C here?
The yeast fitness was no more than 0.5.

Which yeast fitness does the source give for C27G G41A G67U here?
Its yeast fitness is 0.709.

With U2A C66U as the variant, how does the yeast fitness read?
Its yeast fitness is 0.739.

For A36C G38C G50C G51A G63C, which yeast fitness is on record?
Its yeast fitness is 0.642.

For U7C G41A A42C G50C C62U, which yeast fitness is on record?
The yeast fitness was no more than 0.5.

Which yeast fitness does the source give for A15G C24U C34U C61U here?
Its yeast fitness is no more than 0.5.

For U19C C27G U47A, which yeast fitness is on record?
The yeast fitness was no more than 0.5.

Which yeast fitness does the source give for C22U C29A U47C G68A A69C here?
Its yeast fitness is no more than 0.5.

With U16C G25C U53A as the variant, how does the yeast fitness read?
The yeast fitness was no more than 0.5.

Which yeast fitness does the source give for A14G U26A C27G C62A here?
Its yeast fitness is 0.571.

For U3A A42U A43G G48C U53A A69C, which yeast fitness is on record?
The yeast fitness was no more than 0.5.

For U7G A43G C46G G63A, which yeast fitness is on record?
The yeast fitness was no more than 0.5.

Which yeast fitness does the source give for A15U C33G G50U here?
The yeast fitness was 0.527.
